16 compounds from ChEMBL document CHEMBL1122508, “Conjugates of catecholamines. 1. N-alkyl-functionalized carboxylic acid congeners and amides related to isoproterenol” (1983) can be followed below.

This assay deals with S49. In words: In vitro biological activity against accumulation of cAMP in S49 cells as relative activity expressed as ratio of KA for isoproterenol to KA for the compound. Type of assay: functional, Mus musculus. The method, boiled down:
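Wild-type S-49 mouse lymphoma cells resuspended at 2–2.5 × 10^6/mL in DME (13.3 g/L), 20 mM Hepes pH 7.4, 0.1% BSA. Preincubated 10 min at 37 °C without drug, then 6 min with compound; stopped on ice, pellets boiled, cAMP measured by competitive binding. K_A taken from cAMP vs log concentration; ratio uses isoproterenol K_A run at the same time. Each K_A averages ≥3 determinations, each in triplicate.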

As to `CC(CCCCC(=O)Nc1ccccc1C(F)(F)F)NCC(O)c1ccc(O)c(O)c1.Cl` (stereo unspecified), the Relative activity turned out to be 0.00025.

In the case of `CC(CCCCC(=O)NC1CCCCC1)NCC(O)c1ccc(O)c(O)c1.Cl` (stereo unspecified), the Relative activity amounted to 0.17.

On to `Cc1ccc(NC(=O)CCC(C)NCC(O)c2ccc(O)c(O)c2)cc1.Cl` (stereo unspecified), for which the Relative activity was 0.71.

Turning to `CC(CCCCC(=O)O)NCC(O)c1ccc(O)c(O)c1` (stereo unspecified), the Relative activity turned out to be 0.00097.

As for `Cc1ccc(NC(=O)CCCCCC(C)NCC(O)c2ccc(O)c(O)c2)cc1.Cl` (stereo unspecified), the Relative activity came to 0.11.

In the case of `CC(CCCC(=O)O)NCC(O)c1ccc(O)c(O)c1` (stereo unspecified), the Relative activity turned out to be 0.00068.

`Cc1ccc(NC(=O)CCCC(C)NCC(O)c2ccc(O)c(O)c2)cc1.Cl` (stereo unspecified): the Relative activity is listed as 0.36.

As for `CC(CCCCC(=O)Nc1cccc(C(F)(F)F)c1)NCC(O)c1ccc(O)c(O)c1.Cl` (stereo unspecified), the Relative activity is on record as 0.98.

In the case of `Cc1ccc(N(C)C(=O)CCCCC(C)NCC(O)c2ccc(O)c(O)c2)cc1.Cl` (stereo unspecified), the Relative activity is given as 73.

Take `CC(CCCCCC(=O)O)NCC(O)c1ccc(O)c(O)c1` (stereo unspecified): the Relative activity turned out to be 0.00083.

Take `Cc1ccc(NC(=O)CCCCC(C)NCC(O)c2ccc(O)c(O)c2)cc1.Cl` (stereo unspecified): the Relative activity came to 54.

Regarding `COc1ccc(NC(=O)CCCCC(C)NCC(O)c2ccc(O)c(O)c2)cc1.Cl` (stereo unspecified), the Relative activity was 3.1.

Turning to `CC(CCC(=O)O)NCC(O)c1ccc(O)c(O)c1` (stereo unspecified), the Relative activity was 0.00016.

As for `CC(CCCCC(=O)Nc1ccc(C(F)(F)F)cc1)NCC(O)c1ccc(O)c(O)c1.Cl` (stereo unspecified), the Relative activity worked out at 11000.

On to `CCCCc1ccc(NC(=O)CCCCC(C)NCC(O)c2ccc(O)c(O)c2)cc1.Cl` (stereo unspecified), for which the Relative activity is listed as 3200.

`CCCCNC(=O)CCCCC(C)NCC(O)c1ccc(O)c(O)c1.Cl` (stereo unspecified): the Relative activity amounted to 0.25.
